Data published in article PMC9095748 (The Journal of Biological Chemistry, 2022).
Values after ≈ are worked out from the molar mass of the structure shown. Values joined by “and” are separate entries in the source; they are usually repeats but may differ in a detail not shown here. Equal values may be shown once.

Assays:
INS-1 cells = assay: Insulin secretion assay in INS-1 cells; assay type: cell-based, rat; settings: high glucose 16.7 mM, 1.5 h
Method in brief: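 INS-1 cells seeded, then held 16 h in 5 mM glucose medium and 1.5 h in 2.5 mM glucose. Treated 1.5 h with test compound or DMSO vehicle at 16.7 mM glucose. Supernatant insulin measured by rat insulin ELISA and normalized to total protein. n = 3/group.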

hGLP1R [1] = molecular target: T1, hGLP1R (Homo sapiens, UniProt P43220); assay: GLP1R internalization in hGLP1R-GFP transfected HepG2 cells; assay type: cell-based; settings: for GLP1R internalization: 50 μM, 1 h, hGLP1R-GFP transfected HepG2 cells
Method in brief: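 HepG2 cells lipofected with hGLP1R-spark-GFP, then treated 1 h with test compound (50 µM), Ex-4 (20 nM, positive control) or DMSO. For antagonism, Ex-9 (300 nM) added 15 min before. Washed in PBS and formalin-fixed. Surface labelled with sulfo-NHS-biotin (1 mg/ml, 30 min, 4 °C), washed in 100 mM glycine, PFA-fixed, blocked in 1% BSA and stained with Texas-Red-avidin (5 µg/ml, 30 min). Internalization read by confocal microscopy.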

TXNIP = TXNIP protein expression, Western blot in INS-1 cells; assay type: cell-based, rat; settings: PK2 30 min
Method in brief: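 INS-1 cells treated with test compound or DMSO vehicle for 30 min. Lysed in RIPA buffer with protease and phosphatase inhibitors, protein measured by BCA, and reduced at 95 °C for 5 min. Run on 4-10% SDS-PAGE and blotted to PVDF. Blocked in 5% BSA or milk, then probed with anti-TXNIP and HRP-conjugated secondary in TBST with 5% BSA.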

[2] = Pharmacokinetics after single oral dose in BALB/c mice; assay type: in vivo
Method in brief: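 Male BALB/c mice (5-6 weeks, 25 ± 2 g) given a single oral dose of 25 mg/kg and killed at 5 min to 24 h. Plasma extracted with acetonitrile:methanol (1:1) and run on reverse-phase C18 HPLC at 28 °C. Mobile phase 0.1% TFA water/acetonitrile (40:60) at 1 ml/min, fluorescence detection (ex 350 nm, em 497 nm). Quantified from peak-area standard curve; PK parameters by standard methods.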

PKA = PKA activity ELISA in hGLP1R transfected 293A cells; assay type: cell-based, human; settings: PK2 50 μM, 45 min, vs DMSO
Method in brief: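 293A cells lipofected with hGLP1R-spark-GFP. After 48 h, seeded at 1.0×10^4 cells/well. Next day treated with test compound (50 μM) or DMSO for 45 min in serum-free medium. PKA activity read by an ELISA on immobilized PKA substrate, per the kit protocol.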

[3] = Tissue distribution after oral administration in mice; assay type: in vivo, BALB/c mice; settings: 2 h after oral administration
Method in brief: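 Male BALB/c mice dosed orally at 25 mg/kg. Organs (pancreas, heart, brain, lung, spleen, kidney, liver) collected 2 h after dosing and homogenized. Extracted with acetonitrile:methanol (1:1) and run on reverse-phase C18 HPLC with 0.1% TFA water/acetonitrile (40:60) and fluorescence detection (ex 350 nm, em 497 nm). Quantified against a standard curve.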

[4] = Safety observation in BALB/c mice over 30 days of treatment; assay type: in vivo; settings: 25 mg/kg
TXNIP promoter = assay: TXNIP promoter-luciferase activity assay in INS-1 cells; assay type: cell-based, rat; settings: PK2 50 μM, 45 min, INS-1 cells transfected with TXNIP promoter-luciferase construct
[5] = test system: STZ-induced diabetic mouse model; assay: STZ-induced diabetic mouse model; assay type: in vivo, BALB/c mice
Method in brief: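 Male BALB/c mice, 6-7 weeks old, acclimated 1 week, on chow. STZ 65 mg/kg in citrate buffer pH 4.0 given IP for 5 days after overnight fast. Test compound 25 mg/kg oral in CMC for 18 days, starting 3 days before or 1 day after STZ. Controls received 0.25% CMC with or without STZ. Tail-vein glucose taken on alternate days, body weight on random days. Pancreas sections stained for insulin/Ki67 and insulin/TUNEL; n ≥ 5/group.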

[6] = test system: CREB phosphorylation at Ser133; assay: CREB phosphorylation, Western blot in HepG2 cells; assay type: cell-based, human; settings: PK2 50 μM, 1 hr, serum-starved HepG2 cells, vs DMSO
hGLP1R [7] = molecular target: T1, hGLP1R; assay: cAMP Glo assay in hGLP1R-transfected 293A cells; assay type: cell-based
Method in brief: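 293A cells transiently lipofected with hGLP1R at 70% confluency. Seeded 4 h later at 5×10^4 cells/well and left overnight. Treated 4 h with DMSO or test compound at 0.5, 10, 20, 100, 200, 300, 500, 1000 and 2000 nM. Cells lysed and cAMP read by cAMP-Glo luminescence. EC50 from curve fitting; n = 3/group.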

Solubility in DMSO = assay type: physicochemical
[8] = BALB/c mice, oral, single dose 25 mg/kg, plasma
[9] = male, BALB/c, mouse, plasma, po, 25 mg/kg

T1 sequence (P43220 24-463): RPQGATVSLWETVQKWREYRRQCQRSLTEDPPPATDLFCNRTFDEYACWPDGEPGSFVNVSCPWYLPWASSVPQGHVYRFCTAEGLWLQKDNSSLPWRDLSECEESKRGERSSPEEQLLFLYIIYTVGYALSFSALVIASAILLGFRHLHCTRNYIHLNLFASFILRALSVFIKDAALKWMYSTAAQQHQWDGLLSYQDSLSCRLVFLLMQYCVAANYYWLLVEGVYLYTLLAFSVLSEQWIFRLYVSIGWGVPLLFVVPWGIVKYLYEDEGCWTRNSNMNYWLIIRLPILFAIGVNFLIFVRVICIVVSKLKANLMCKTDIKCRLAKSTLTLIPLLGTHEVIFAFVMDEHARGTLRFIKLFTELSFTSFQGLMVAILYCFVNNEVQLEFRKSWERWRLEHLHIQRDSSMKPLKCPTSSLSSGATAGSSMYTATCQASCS

## O=[N+]([O-])c1ccc(Cn2cc(Cn3c4ccccc4c4nc5ccccc5nc43)nn2)cc1 [PK2, 6-((1-(4-nitrobenzyl)-1H-1,2,3-triazol-4-yl)methyl)-6H-indolo[2,3-b]quinoxaline]
INS-1 cells
  Increase in insulin secretion: 1.45 fold
hGLP1R [1]
  GLP1R internalization: rapidly internalized GLP1R receptors
TXNIP
  TXNIP protein expression: downregulates TXNIP
[2]; BALB/c mice, oral, single dose 25 mg/kg
  Plasma clearance (CL): 7.79 L/h
[2]; [8]
  AUMC (0-t): 13,601.58 ng h/ml
  Area of last: 320.1451 ng·h/mL
  Cl (Clearance): 7.7875 L/h
  K (Eliminatory rate constant): 0.2003 h⁻¹
[2]; BALB/c mice, oral, single dose 25 mg/kg, plasma, 25 mg/kg
  VD (Apparent volume of distribution): 38.88 L and 38.882 L
[2]; [9]
  AUC(0-t): 3210 ng·h/mL
  Cmax: 787 ng/mL
  Tmax: 1 h
[2]; male, BALB/c, mouse, plasma, po, 25 mg/kg, t1/2 (Elimination half life), BALB/c mice, single dose 25 mg/kg
  half-life: 4.8 h
PKA
  Increment in PKA activity: 1.6 fold
[3]
  Tissue distribution: brain: A small amount of PK2 was detectable
  Tissue distribution: heart, lungs, and spleen: no traces
  Tissue distribution: liver, kidney, and pancreas: distributed highly
[4]
  Abnormal behavior or acute toxicity: no abnormal behavior or acute toxicity was observed
TXNIP promoter
  TXNIP promoter activity: attenuates TXNIP promoter activity
[5]; PK2-treated groups, 25 mg/kg oral, end of study, vs STZ group
  Recovery of serum insulin levels: up to 6 fold
[5]; PK2 groups, Ki67 in insulin-positive islet cells
  Enhancement of β-cell proliferation (Ki67): 1.7 fold
[5]; PK2 groups, at termination of the study
  Pancreas weight: protection in pancreas weight
[5]; STZ mice, PK2 25 mg/kg oral, compared to STZ only
  Body weight: increased body weight
[5]; both PK2 groups compared to STZ group
  Reduction of number of TUNEL-positive cells in pancreatic islets: 3 fold
[5]; pre-PK2 and post-PK2 groups compared to STZ, insulin immunohistochemistry
  Preservation of β-cell mass: 4 fold
[5]; pre-PK2 and post-PK2 groups vs STZ group
  Islets area (H&E): significantly bigger islets area
[5]; pre-PK2 and post-PK2 groups, 25 mg/kg oral, compared to STZ only
  Reduction of plasma glucose levels: 1.4 fold
[6]
  Increase in CREB phosphorylation at Ser133: 1.7 fold
hGLP1R [7]
  EC50: 43.7 nM
Solubility in DMSO
  solubility: 10000 µg/mL (≈ 23 mM)

## Cc1ccc(Cn2cc(Cn3c4ccccc4c4nc5ccccc5nc43)nn2)cc1 [PK3, 6-((1-(4-methylbenzyl)-1H-1,2,3-triazol-4-yl)methyl)-6H-indolo[2,3-b]quinoxaline]
hGLP1R [1]
  GLP1R internalization: rapidly internalized GLP1R receptors

## Exendin (9–39) [Ex-9, reference compound]
hGLP1R [1]; Ex-9 300 nM for 15 min, then PK2 50 μM for 1 h, HepG2 cells
  Effect of antagonist on PK2-mediated GLP1R internalization: blocking PK2-mediated GLP1R internalization

## 6-((1-(4-methoxybenzyl)-1H-1,2,3-triazol-4-yl)methyl)-6H-indolo[2,3-b]quinoxaline [PK4]
hGLP1R [1]
  GLP1R internalization: rapidly internalized GLP1R receptors
